Calls of active or inactive are those of the source. The rule behind the calls is not given here. Positions of bridges follow the written chain, without caps; N, C: chain ends. Residues, ends and D or L forms follow the SMILES beside them. *: point of attachment. Stearoyl = CCCCCCCCCCCCCCCCCC(=O)*
Tests used:
MCF7 = assay: Antiproliferative activity against human MCF7 cells after 72 hrs by MTS assay; type: functional, cell-based; conditions: MCF7, 72 h
Calu-6 [1] = assay: Antiproliferative activity against human Calu6 cells after 72 hrs by MTS assay; type: functional, cell-based; conditions: Calu-6, 72 h
Calu-6 [2] = assay: Inhibition of cell proliferation in human Calu6 cells up to 1 uM after 72 hrs by MTS assay; type: functional, cell-based
Method in brief: (§1)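 Calu-6 cells grown in EMEM with 10% FBS. Seeded at 2,000 cells/well and attached for one day, then treated 72 h at 37°C, 5% CO2. MTS added for 2 h and absorbance read at 490 nm minus 690 nm. % cell death calculated against untreated control. Mean of 3 determinations ± S.E.M.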

Calu-6 [3] = assay: Inhibition of cell proliferation in human Calu6 cells at 100 uM after 72 hrs by MTS assay; type: functional, cell-based; method in brief: as §1
[4] = biological target: LSD1/CoREST complex (Homo sapiens) (UniProt O60341+Q9UKL0); assay: Inhibition of recombinant human LSD1/CoREST at 500 nM preincubated for 5 mins followed by ART-(N,N-dimethyl-K)-QTARKSTGGKAPRKQLA substrate addition measured after 25 mins by fluorescence assay relative to control
LSD1/CoREST complex (Homo sapiens), sequence (Q9UKL0 whole entry, looked up, other chains not shown): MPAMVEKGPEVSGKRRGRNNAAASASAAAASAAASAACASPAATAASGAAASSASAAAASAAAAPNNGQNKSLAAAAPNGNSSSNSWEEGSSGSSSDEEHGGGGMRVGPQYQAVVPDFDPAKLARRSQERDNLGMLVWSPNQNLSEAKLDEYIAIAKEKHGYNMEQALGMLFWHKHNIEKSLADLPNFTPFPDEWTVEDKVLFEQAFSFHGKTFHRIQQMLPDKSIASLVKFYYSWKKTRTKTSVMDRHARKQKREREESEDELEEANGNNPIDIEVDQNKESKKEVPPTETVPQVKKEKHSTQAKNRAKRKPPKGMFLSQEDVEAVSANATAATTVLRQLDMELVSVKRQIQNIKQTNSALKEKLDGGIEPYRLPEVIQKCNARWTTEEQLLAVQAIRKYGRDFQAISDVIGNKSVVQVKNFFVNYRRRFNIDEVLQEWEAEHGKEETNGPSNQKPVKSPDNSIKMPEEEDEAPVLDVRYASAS

K562 [5] = assay: Antiproliferative activity against human K562 cells assessed as cell death at 1 uM after 72 hrs by MTS assay relative to control; type: functional
K562 [6] = assay: Antiproliferative activity against human K562 cells assessed as cell death at 100 uM after 72 hrs by MTS assay relative to control; type: functional
K562 [7] = assay: Antiproliferative activity against human K562 cells after 72 hrs by MTS assay; type: functional, cell-based; conditions: K562, 72 h
[8] = biological target: Lysine-specific histone demethylase 1A (Homo sapiens) (UniProt O60341); assay: Inhibition of LSD1 in human NCI-H526 cells assessed as increase in H3K4me2 marks at promoter of IGFBP2 at 100 uM after 48 hrs by ChIP-qPCr method; type: cell-based
Method in brief: (§2)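 NCI-H526 small cell lung carcinoma cells treated 48 h at 100 µM alongside an untreated control. Cells formaldehyde cross-linked, nuclei sonicated and chromatin enzymatically digested. IP with H3K4me2 antibody (normal rabbit IgG as negative control) on protein G magnetic beads. Purified DNA quantified by TaqMan qPCR at promoter regions; fold change by comparative CT (Livak). SD from three qPCR wells.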

[9] = biological target: Lysine-specific histone demethylase 1A (Homo sapiens) (UniProt O60341); assay: Inhibition of LSD1 in human NCI-H526 cells assessed as increase in H3K4me2 marks at promoter of FEZ1 at 100 uM after 48 hrs by ChIP-qPCr method; type: cell-based; method in brief: as §2

Which results are given for `CCCCCCCCCCCCCCCCCC(=O)NCCCC[C@H](NC(=O)[C@H](C)NC(=O)[C@H](CC(C)C)NC(=O)[C@H](CCC(N)=O)NC(=O)[C@H](CCCCN)NC(=O)[C@H](CCCNC(=N)N)NC(=O)[C@@H]1CCCN1C(=O)[C@H](C)NC(=O)[C@H](CCCCN)NC(=O)CNC(=O)CNC(=O)[C@@H](NC(=O)[C@@H]1CCC(=O)NCCCC[C@H](NC(=O)[C@H](CCSC)NC(=O)[C@@H](NC(=O)[C@H](CCCNC(=N)N)NC(=O)[C@H](C)N)[C@@H](C)O)C(=O)N[C@@H]([C@@H](C)O)C(=O)N[C@@H](C)C(=O)N[C@@H](CCCNC(=N)N)C(=O)N[C@@H](CCCCN)C(=O)N1)[C@@H](C)O)C(N)=O`?
IC50 (MCF7): 4.4 µM; IC50 (Calu-6 [1]): 7.9 µM

For `CSCC[C@H](NC(=O)[C@H](C)NC(=O)[C@H](CCCNC(=N)N)NC(=O)[C@H](C)N)C(=O)N[C@H]1CCCCNC(=O)CC[C@@H](C(N)=O)NC(=O)[C@H](CCCCN)NC(=O)[C@H](CCCNC(=N)N)NC(=O)[C@H](C)NC(=O)[C@H]([C@@H](C)O)NC1=O` (H-ARAMKTARKE-NH2; lactam 5-10), which inhibition (Calu-6 [2]) is on record?
The inhibition was “inactive”.

And the inhibition (Calu-6 [3])?
Its inhibition is “inactive”.

What about the inhibition [4] of the same compound?
The inhibition was 59.8%.

How did the inhibition (Calu-6 [2]) turn out when `CSCC[C@H](NC(=O)[C@H](C)NC(=O)[C@H](CCCNC(=N)N)NC(=O)[C@H](C)N)C(=O)N[C@H]1CCCCNC(=O)CC[C@@H](C(=O)N[C@H](C(=O)NCC(N)=O)[C@@H](C)O)NC(=O)[C@H](CCCCN)NC(=O)[C@H](CCCNC(=N)N)NC(=O)[C@H](C)NC(=O)[C@H]([C@@H](C)O)NC1=O` (H-ARAMKTARKETG-NH2; lactam 5-10) was run?
Its inhibition is “inactive”.

What about the Activity (K562 [5]) of the same compound?
The Activity was 90%.

And the Activity (K562 [6])?
The Activity was 18%.

What about the inhibition (Calu-6 [3]) of the same compound?
The inhibition was “inactive”.

And the inhibition [4]?
The inhibition was 67.3%.

Which inhibition (Calu-6 [2]) does the source give for `CSCC[C@H](NC(=O)[C@H](C)NC(=O)[C@H](CCCNC(=N)N)NC(=O)[C@H](C)N)C(=O)N[C@H]1CCCCNC(=O)CC[C@@H](C(=O)N[C@H](C(=O)NCC(=O)NCC(=O)N[C@@H](CCCCN)C(=O)N[C@@H](C)C(N)=O)[C@@H](C)O)NC(=O)[C@H](CCCCN)NC(=O)[C@H](CCCNC(=N)N)NC(=O)[C@H](C)NC(=O)[C@H]([C@@H](C)O)NC1=O` (H-ARAMKTARKETGGKA-NH2; lactam 5-10) here?
Its inhibition is “inactive”.

And the Activity (K562 [5])?
Its Activity is 53%.

And the Activity (K562 [6])?
The Activity was 11%.

And the inhibition (Calu-6 [3])?
Its inhibition is “inactive”.

What about the inhibition [4] of the same compound?
Its inhibition is 73.4%.

For `CSCC[C@H](NC(=O)[C@H](C)NC(=O)[C@H](CCCNC(=N)N)NC(=O)[C@H](C)N)C(=O)N[C@H]1CCCCNC(=O)CC[C@@H](C(=O)N[C@H](C(=O)NCC(=O)NCC(=O)N[C@@H](CCCCN)C(=O)N[C@@H](C)C(=O)N2CCC[C@H]2C(=O)N[C@@H](CCCNC(=N)N)C(=O)N[C@@H](CCCCN)C(N)=O)[C@@H](C)O)NC(=O)[C@H](CCCCN)NC(=O)[C@H](CCCNC(=N)N)NC(=O)[C@H](C)NC(=O)[C@H]([C@@H](C)O)NC1=O` (H-ARAMKTARKETGGKAPRK-NH2; lactam 5-10), which inhibition (Calu-6 [2]) is on record?
Its inhibition is “inactive”.

What about the Activity (K562 [5]) of the same compound?
Its Activity is 59%.

What about the Activity (K562 [6]) of the same compound?
The Activity was 9.5%.

What about the inhibition (Calu-6 [3]) of the same compound?
The inhibition was “inactive”.

What about the inhibition [4] of the same compound?
Its inhibition is 98%.

With `CCCCCCCCCCCCCCCCCC(=O)NCCCC[C@H](NC(=O)[C@H](C)NC(=O)[C@H](CC(C)C)NC(=O)[C@H](CCC(N)=O)NC(=O)[C@H](CCCCN)NC(=O)[C@H](CCCNC(=N)N)NC(=O)[C@@H]1CCCN1C(=O)[C@H](C)NC(=O)[C@H](CCCCN)NC(=O)CNC(=O)CNC(=O)[C@@H](NC(=O)[C@@H]1CCC(=O)NCCCC[C@H](NC(=O)[C@H](CCSC)NC(=O)[C@H](C)NC(=O)[C@H](CCCNC(=N)N)NC(=O)[C@H](C)N)C(=O)N[C@@H]([C@@H](C)O)C(=O)N[C@@H](C)C(=O)N[C@@H](CCCNC(=N)N)C(=O)N[C@@H](CCCCN)C(=O)N1)[C@@H](C)O)C(N)=O` (H-ARAMKTARKETGGKAPRKQLAK(Stearoyl)-NH2; lactam 5-10) as the compound, how does the IC50 (MCF7) read?
Its IC50 is 4.6 µM.

What about the IC50 (Calu-6 [1]) of the same compound?
Its IC50 is 10.1 µM.

What does the source list for `CC(C)C[C@H](NC(=O)[C@H](CCC(N)=O)NC(=O)[C@H](CCCCN)NC(=O)[C@H](CCCNC(=N)N)NC(=O)[C@@H]1CCCN1C(=O)[C@H](C)NC(=O)[C@H](CCCCN)NC(=O)CNC(=O)CNC(=O)[C@@H](NC(=O)[C@@H]1CCC(=O)NCCCC[C@H](NC(=O)[C@H](C)NC(=O)[C@@H](NC(=O)[C@H](CCCNC(=N)N)NC(=O)[C@H](C)N)[C@@H](C)O)C(=O)N[C@@H]([C@@H](C)O)C(=O)N[C@@H](C)C(=O)N[C@@H](CCCNC(=N)N)C(=O)N[C@@H](CCCCN)C(=O)N1)[C@@H](C)O)C(=O)N[C@@H](C)C(N)=O` (H-ARTAKTARKETGGKAPRKQLA-NH2; lactam 5-10)?
IC50 (MCF7): 1240 µM; IC50 (Calu-6 [1]): 956 µM; IC50 (K562 [7]): 139 µM

Which IC50 (MCF7) does the source give for `CSCC[C@H](NC(=O)[C@@H](NC(=O)[C@H](CCCNC(=N)N)NC(=O)[C@H](C)N)[C@@H](C)O)C(=O)N[C@H]1CCCCNC(=O)CC[C@@H](C(=O)N[C@H](C(=O)NCC(=O)NCC(=O)N[C@@H](CCCCN)C(=O)N[C@@H](C)C(=O)N2CCC[C@H]2C(=O)N[C@@H](CCCNC(=N)N)C(=O)N[C@@H](CCCCN)C(=O)N[C@@H](CCC(N)=O)C(=O)N[C@@H](CC(C)C)C(=O)N[C@@H](C)C(N)=O)[C@@H](C)O)NC(=O)[C@H](CCCCN)NC(=O)[C@H](CCCNC(=N)N)NC(=O)[C@H](C)NC(=O)[C@H](C)NC1=O` (H-ARTMKAARKETGGKAPRKQLA-NH2; lactam 5-10) here?
Its IC50 is 154 µM.

What about the IC50 (Calu-6 [1]) of the same compound?
The IC50 was 93 µM.

What about the IC50 (K562 [7]) of the same compound?
Its IC50 is 8.2 µM.

Which IC50 (MCF7) does the source give for `CSCC[C@H](NC(=O)[C@@H](NC(=O)[C@H](CCCNC(=N)N)NC(=O)[C@H](C)N)[C@@H](C)O)C(=O)N[C@H]1CCCCNC(=O)CC[C@@H](C(=O)N[C@H](C(=O)N[C@@H](C)C(=O)NCC(=O)N[C@@H](CCCCN)C(=O)N[C@@H](C)C(=O)N2CCC[C@H]2C(=O)N[C@@H](CCCNC(=N)N)C(=O)N[C@@H](CCCCN)C(=O)N[C@@H](CCC(N)=O)C(=O)N[C@@H](CC(C)C)C(=O)N[C@@H](C)C(N)=O)[C@@H](C)O)NC(=O)[C@H](CCCCN)NC(=O)[C@H](CCCNC(=N)N)NC(=O)[C@H](C)NC(=O)[C@H]([C@@H](C)O)NC1=O` (H-ARTMKTARKETAGKAPRKQLA-NH2; lactam 5-10) here?
Its IC50 is 1010 µM.

What about the IC50 (Calu-6 [1]) of the same compound?
The IC50 was 766 µM.

What about the IC50 (K562 [7]) of the same compound?
Its IC50 is 42 µM.

For `CSCC[C@H](NC(=O)[C@@H](NC(=O)[C@H](CCCNC(=N)N)NC(=O)[C@H](C)N)[C@@H](C)O)C(=O)N[C@H]1CCCCNC(=O)CC[C@@H](C(=O)N[C@H](C(=O)NCC(=O)NCC(=O)N[C@@H](C)C(=O)N[C@@H](C)C(=O)N2CCC[C@H]2C(=O)N[C@@H](CCCNC(=N)N)C(=O)N[C@@H](CCCCN)C(=O)N[C@@H](CCC(N)=O)C(=O)N[C@@H](CC(C)C)C(=O)N[C@@H](C)C(N)=O)[C@@H](C)O)NC(=O)[C@H](CCCCN)NC(=O)[C@H](CCCNC(=N)N)NC(=O)[C@H](C)NC(=O)[C@H]([C@@H](C)O)NC1=O` (H-ARTMKTARKETGGAAPRKQLA-NH2; lactam 5-10), which IC50 (MCF7) is on record?
The IC50 was 156 µM.

And the IC50 (Calu-6 [1])?
The IC50 was 159 µM.

What about the IC50 (K562 [7]) of the same compound?
Its IC50 is 198 µM.

How did the IC50 (MCF7) turn out when `CSCC[C@H](NC(=O)[C@@H](NC(=O)[C@H](CCCNC(=N)N)NC(=O)[C@H](C)N)[C@@H](C)O)C(=O)N[C@H]1CCCCNC(=O)CC[C@@H](C(=O)N[C@H](C(=O)NCC(=O)NCC(=O)N[C@@H](CCCCN)C(=O)N[C@@H](C)C(=O)N[C@@H](C)C(=O)N[C@@H](CCCNC(=N)N)C(=O)N[C@@H](CCCCN)C(=O)N[C@@H](CCC(N)=O)C(=O)N[C@@H](CC(C)C)C(=O)N[C@@H](C)C(N)=O)[C@@H](C)O)NC(=O)[C@H](CCCCN)NC(=O)[C@H](CCCNC(=N)N)NC(=O)[C@H](C)NC(=O)[C@H]([C@@H](C)O)NC1=O` (H-ARTMKTARKETGGKAARKQLA-NH2; lactam 5-10) was run?
The IC50 was 385 µM.

What about the IC50 (Calu-6 [1]) of the same compound?
The IC50 was 409 µM.

And the IC50 (K562 [7])?
The IC50 was 35.6 µM.

`c1ccc([C@@H]2C[C@H]2NC2CCNCC2)cc1` (relative stereo) was tested. Which inhibition [8] did it give?
Its inhibition is “Active”.

And the inhibition [9]?
Its inhibition is “Active”.

Reference: ChEMBL document CHEMBL4196023, “Cyclic peptide inhibitors of lysine-specific demethylase 1 with improved potency identified by alanine scanning mutagenesis” (Eur J Med Chem, 2018)
